Screening results (PubChem)
Mdm2-MdmX inh – human Mdm2/MdmX binding inhibition | O15151+Q00987 | SaOS-2 split-luciferase Mdm2/MdmX complementation, luminescence | inhibition, % at 8 µM | actives 3% (n = 330,000) | AID 485346;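 active = inhibition of at least 50% at 8 µM in the primary screen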
Target sequence (O15151 whole entry, looked up): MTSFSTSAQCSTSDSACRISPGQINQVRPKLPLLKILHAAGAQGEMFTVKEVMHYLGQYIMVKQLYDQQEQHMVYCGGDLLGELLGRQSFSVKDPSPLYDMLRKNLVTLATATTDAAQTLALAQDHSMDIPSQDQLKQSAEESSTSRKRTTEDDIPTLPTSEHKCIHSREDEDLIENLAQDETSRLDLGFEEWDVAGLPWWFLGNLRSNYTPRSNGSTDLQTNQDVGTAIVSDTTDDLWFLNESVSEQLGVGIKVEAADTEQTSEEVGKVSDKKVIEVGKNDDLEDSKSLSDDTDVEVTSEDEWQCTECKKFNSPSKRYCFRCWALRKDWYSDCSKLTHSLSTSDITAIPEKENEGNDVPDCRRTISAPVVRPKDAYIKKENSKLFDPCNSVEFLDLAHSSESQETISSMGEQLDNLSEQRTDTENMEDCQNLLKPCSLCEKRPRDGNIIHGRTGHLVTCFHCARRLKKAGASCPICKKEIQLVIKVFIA
Target sequence (Q00987 whole entry, looked up): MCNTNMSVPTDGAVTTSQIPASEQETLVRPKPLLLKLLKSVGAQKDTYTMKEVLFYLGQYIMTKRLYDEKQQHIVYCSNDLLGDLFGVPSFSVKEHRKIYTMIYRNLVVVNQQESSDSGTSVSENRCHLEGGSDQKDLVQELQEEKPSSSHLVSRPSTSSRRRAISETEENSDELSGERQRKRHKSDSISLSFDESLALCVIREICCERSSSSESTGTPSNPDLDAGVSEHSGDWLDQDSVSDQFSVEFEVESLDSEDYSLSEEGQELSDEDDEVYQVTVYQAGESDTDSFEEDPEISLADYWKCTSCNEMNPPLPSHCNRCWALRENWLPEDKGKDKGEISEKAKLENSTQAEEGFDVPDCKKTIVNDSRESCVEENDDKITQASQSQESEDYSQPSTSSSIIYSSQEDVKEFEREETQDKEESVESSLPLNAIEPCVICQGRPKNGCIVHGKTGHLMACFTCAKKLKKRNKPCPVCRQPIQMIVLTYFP
CSC inhib – cancer stem cell inhibition; actives 1.1% (n = 300,000); cancer stem cell-like cells viability, luminescence; AID 2717; inhibition, % at 7.5 µM; in the data active = inhibition above about 75%; inconclusive = no clear call, values can overlap the other calls; tested in HMLE shEcad cells
Beta cell apopt – blocks beta cell apoptosis. INS-1E cytokine-induced death, ATP luminescence, 48 h; percent of positive-control rescue, neutral wells zero. protection from apoptosis, % (no concentration beside the values). actives 0.8% (n = 300,000);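 active = Every replicate reaches about 75%, or at least half do and their mean reaches it too, limit read from the data; inconclusive = At least half of replicates reach the limit but their mean does not; inactive = Under half of replicates reach the limit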;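 also: higher means more ATP so stronger rescue from cytokine killing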
UPR XBP1 act – adaptive UPR (XBP1) activation; activation, % at 20 µM; actives 0.33% (n = 330,000); CHO-XBP1 luciferase reporter, IRE1-XBP1 UPR activation, luminescence; percent of tunicamycin response, DMSO as zero;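 active = versus positive control, 20 µM dose yields 30% or more activation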
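Assay system: IRE1-XBP1 luciferase reporter CHO line. Input: 1000 cells/well. Buffer or medium: F12 with 10% serum. Doses: 20 µM, 1% DMSO. Times: overnight seeding at 37 °C, 6 h compound treatment at 37 °C. Technique: Steady-Glo luciferase glow luminescence, 10 min after reagent addition.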
UPR CHOP act – activators of apoptotic arm of unfolded protein response (CHOP). CHO-CHOP luciferase reporter, UPR activation, luminescence; percent of tunicamycin response over DMSO baseline. activation, % at 10 µM. actives 0.34% (n = 330,000). AID 449763;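 active = at 10 µM dose, activation of 40% or more, normalized to positive control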
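assay system = CHO CHOP reporter cells | amount = 500 CHO-CHOP cells per well | buffer or medium = F12 with 10% FBS | incubation = 16-18 h cell attachment, then 6 h compound exposure, 37 °C | detection = luminescence read with Steady-Glo | read-out = percent activation relative to tunicamycin control | controls = tunicamycin high control, DMSO low control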
SKKanGAS inh – blocks kanamycin growth of S. pyogenes SKKanGAS strain | actives 1.3% (n = 300,000) | inhibition, % at 7.5 µM | BacTiter-Glo, 6 h;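 active = mean replicate score, as percent of positive control median, at least 50; inconclusive = mean below 50 but one replicate at or above 50; inactive = mean and every replicate below 50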;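 also: strain carries kanamycin resistance gene driven by streptokinase promoter and grows in 40 µg/ml kanamycin; loss of luminescence reflects streptokinase promoter inhibition or plain growth inhibition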
Mdm2-MdmX conf – human Mdm2/MdmX binding inhibition, confirmed. AID 489028. luminescent assay. actives 55% (n = 10,000). inhibition, % at 8 µM. shares compounds with Mdm2-MdmX inh; in the data active = inhibition above about 40%
FLuc counter – full-length luciferase inhibition in Mdm2/MdmX counter-screen. shares compounds with Mdm2-MdmX inh. SaOS-2 full-length luciferase counterscreen, luminescence. inhibition, % at 8 µM. actives 77% (n = 6,200);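 active = mean inhibition at 8 µM reaching about 37%, which flags the compound as non-specific, limit read from the data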;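 also: p53-null SaOS-2 cells with luciferase driven by a doxycycline-inducible promoter; compound on cells about two nights before reading with doxycycline added after day one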
Each line names hits and unclear results; the compound was inactive in the other large screens (follow-up assays come after a bar, where shown). An excerpt weighted towards active compounds, which were near 4.8% of everything screened.

Cn1nc(-c2ccccn2)nc2c(=O)n(C)c(=O)nc1-2	Mdm2-MdmX inh 66, CSC inhib 120, Beta cell apopt 127, SKKanGAS inh 52 | Mdm2-MdmX conf 80 | FLuc counter inactive
COc1ccc(N(CC(=O)NCc2cccs2)S(=O)(=O)c2ccc(F)cc2)cc1	none (no result: CSC inhib, SKKanGAS inh)
CC1=C/C(=N\OS(=O)(=O)c2ccccc2)C(C(C)C)=CC1=O	Beta cell apopt inconclusive (no result: Mdm2-MdmX inh, UPR XBP1 act, UPR CHOP act, SKKanGAS inh)
CCOc1cc(Br)c(Br)c(C=Nc2ccc(NC(C)=O)cc2)c1O	Mdm2-MdmX inh 68 | Mdm2-MdmX conf 76 | FLuc counter inactive
Cc1cc(C(=O)NNC(=O)Nc2ccc(Cl)cc2)no1	none
Cc1ccc(S(=O)(=O)NCC(C)n2nc(C)nc2C)cc1 (stereo unspecified)	none (no result: SKKanGAS inh)
N=c1c2c(-c3ccccc3)c(-c3ccccc3)n(Cc3ccco3)c2ncn1Cc1ccco1	Mdm2-MdmX inh 97.6 | Mdm2-MdmX conf 46.3 | FLuc counter inactive
O=C1Nc2ccccc2/C1=C/c1ccccc1F	none
NC(=O)c1ccc(C(=O)N/N=C(/Cc2ccccc2)c2ccccc2)cc1	none
O=C(CC1C(=O)NCCN1Cc1c(F)cccc1Cl)NCCCOc1cccnc1 (stereo unspecified)	none
Clc1ccccc1CNc1ncnc2nc[nH]c12	none
Cc1ccc(Cn2c(CCNc3nc(-c4ccc(Cl)c([N+](=O)[O-])c4)cs3)nc3cc(Cl)c(Cl)cc32)cc1	Mdm2-MdmX inh 93 | Mdm2-MdmX conf inactive
CCOC(=O)C1=C(C)OC(N)=C(C#N)C1c1c(C)nn(-c2ccccc2)c1Cl (stereo unspecified)	none
COc1ccc(NC(=O)CC2CC3CCC2C3)cn1 (stereo unspecified)	none
COc1ccc(-n2c(C)c(C(C)=O)c3cc(O)ccc32)cc1	Mdm2-MdmX inh 93 (no result: CSC inhib, Beta cell apopt) | Mdm2-MdmX conf 83 | FLuc counter 54
COc1ccc(C(C(=O)NC2CCCCC2)N(C(=O)CCl)c2ccc(Cl)cc2)cc1 (stereo unspecified)	Mdm2-MdmX inh 100.2 | Mdm2-MdmX conf 98.8 | FLuc counter 49.2
CCN(CC)CC(=O)Nc1ccc(-c2nc3cc(NC(=O)CN(CC)CC)ccc3o2)cc1	Mdm2-MdmX inh 55 | Mdm2-MdmX conf 41 | FLuc counter 74
CC1CC(C)CN(C(=O)COC(=O)COc2ccc(C#N)cc2)C1 (stereo unspecified)	none (no result: SKKanGAS inh)
COc1ccc(CN(C)C(=O)Cn2ccc(N)nc2=O)cc1OC	none (no result: SKKanGAS inh)
Cc1ccc(Cn2c(SCC(=O)N(C)C3CCS(=O)(=O)C3)nc3ccccc3c2=O)cc1 (stereo unspecified)	none
O=C(N/N=C/c1ccc(O)cc1)c1[nH]c2ccc(Br)cc2c1-c1ccccc1	Mdm2-MdmX inh 67, SKKanGAS inh inconclusive | Mdm2-MdmX conf 56 | FLuc counter 92
COCCN1CN(S(=O)(=O)c2ccccc2)c2nc3ccccc3nc21	none
COc1cccc(/C=N/NC(=O)c2c(C)nc3ccc(Br)cn23)c1O	Mdm2-MdmX inh 66.7, CSC inhib 89.3, Beta cell apopt 81.6, SKKanGAS inh 66.5 | Mdm2-MdmX conf 73.6 | FLuc counter inactive
Oc1ccc(N=Nc2ccc3c(c2)OCCO3)c2ncccc12	Mdm2-MdmX inh 97.7, CSC inhib 97.8, Beta cell apopt 96.1, SKKanGAS inh 89.3 | Mdm2-MdmX conf 86.8 | FLuc counter inactive
CC(=O)Nc1ccc(-c2cc(NC(C)=O)n(-c3ccccc3)n2)cc1	none
COc1ccc(CNC(=O)c2cc3c(=O)n4cccc(C)c4nc3n(CC3CCCO3)c2=N)cc1 (stereo unspecified)	none (no result: Beta cell apopt)
COc1ccc(CCN(C)c2ccc(S(=O)(=O)N3CCCC3)cc2[N+](=O)[O-])cc1OC	none
COc1ccccc1NCc1ccc([N+](=O)[O-])s1	none
O=C(Nc1ccccc1)NN(C(=O)CCl)c1ccccc1	Mdm2-MdmX inh 99.6, CSC inhib inconclusive | Mdm2-MdmX conf 75.7 | FLuc counter 58.4
CN(C(=O)CSc1nnc(-c2ccco2)n1Cc1ccccc1)C1CCS(=O)(=O)C1 (stereo unspecified)	none (no result: CSC inhib, SKKanGAS inh)
CC(=O)c1c(C)[nH]c(C(=O)OCC(=O)Nc2cc(C(F)(F)F)ccc2N2CCOCC2)c1C	Mdm2-MdmX inh 51 | Mdm2-MdmX conf inactive
COc1ccccc1/C=C/C(=O)OCC(=O)N1c2ccccc2CC1C (stereo unspecified)	none (no result: CSC inhib, SKKanGAS inh)
Cc1cc(C(=O)CSc2nc3ccccc3c(=O)n2C)c(C)n1Cc1ccc2c(c1)OCO2	Mdm2-MdmX inh 63, Beta cell apopt 99 | Mdm2-MdmX conf inactive
C[C@]12CC[C@H](O)CC1=CCC1C2CC[C@@]2(C)C1CC[C@@H]2NC(=O)[C@@H](N)Cc1ccccc1 (stereo partly specified)	Mdm2-MdmX inh 68.4 (no result: SKKanGAS inh) | Mdm2-MdmX conf inactive
Cc1ccc(-n2cc(CNCCCn3ccnc3C)c(-c3ccc(F)cc3)n2)cc1	Mdm2-MdmX inh 73.0 | Mdm2-MdmX conf inactive
Cc1ccc(C(=O)NCCOc2ccc(Cl)cc2)cc1	none
COc1ccc([N+](=O)[O-])cc1NC(=S)NC(NC(=O)C(c1ccccc1)c1ccccc1)C(Cl)(Cl)Cl (stereo unspecified)	Mdm2-MdmX inh 89, SKKanGAS inh inconclusive | Mdm2-MdmX conf 79 | FLuc counter inactive
CC1CCN(C(=S)NC(=O)c2cccc([N+](=O)[O-])c2)CC1	none
CCCCCc1cc(=O)oc2c(C(CCN(CC)CC)c3cc(OC)c(OC)c(OC)c3)c(OC)cc(OC)c12 (stereo unspecified)	Mdm2-MdmX inh 100, CSC inhib 107 | Mdm2-MdmX conf inactive | FLuc counter inactive
O=C(NC1CCCCC1)C(c1cccnc1)N(C(=O)CCl)c1cccc(Cl)c1 (stereo unspecified)	Mdm2-MdmX inh 100.2 | Mdm2-MdmX conf 99.8 | FLuc counter 52.7
CCCn1c(C)cc(C(=O)CN2C(=O)c3ccccc3C2=O)c1C	none
C[C@]12c3[nH]c4cc(-c5ccco5)ccc4c3CCN1C(=O)[C@@H](CC(=O)NCC13CC4CC(CC(C4)C1)C3)C[C@@H]2C(=O)N1CCCCC1	Mdm2-MdmX inh 78 (no result: CSC inhib, Beta cell apopt, SKKanGAS inh) | Mdm2-MdmX conf inactive
NS(=O)(=O)c1ccc(N=Nc2ccc(O)c3ncccc23)cc1	Mdm2-MdmX inh 61.9, Beta cell apopt 120.7 | Mdm2-MdmX conf 52.1 | FLuc counter 47.6
CCOc1ccc(CCNC(=O)COC(=O)c2ccc[nH]c2=O)cc1OCC	none (no result: SKKanGAS inh)
Cc1cccc(OCCNC(=O)c2ccc(Oc3ccc(C(F)(F)F)cc3[N+](=O)[O-])cc2)c1	Mdm2-MdmX inh 50.3 (no result: Beta cell apopt) | Mdm2-MdmX conf inactive
CN(c1cccc(NC(=O)CN2C(=O)c3ccccc3S2(=O)=O)c1)S(C)(=O)=O	Mdm2-MdmX inh 51.1 | Mdm2-MdmX conf inactive | FLuc counter 81.9
N/C(Cc1ccc([N+](=O)[O-])cc1)=N\OC(=O)c1ccc([N+](=O)[O-])cc1	none
COc1ccc(OCc2cc(C(=O)N3CCOCC3)no2)c(Cl)c1	none
O=C(COC(=O)c1ccc(Cl)nc1)Nc1ccc(N2CCCCC2)cc1	none (no result: CSC inhib, SKKanGAS inh)
CC(C)C[C@H]1C(=O)N2CCC[C@H]2[C@]2(O)O[C@](NC(=O)C3C=C4c5cccc6[nH]c(Br)c(c56)C[C@H]4N(C)C3)(C(C)C)C(=O)N12 (stereo partly specified)	Mdm2-MdmX inh 61 | Mdm2-MdmX conf inactive
